From ChEMBL document CHEMBL1138201, “Development and characterization of biphenylsulfonamides as novel inhibitors of bone resorption” (J Med Chem, 2006)
Activity calls are given as the source filed them. The calls are words filed in the database; no cut-off is given here.

How the values were obtained:
[1] = tested on: J774; assay: Inhibition of mouse J774 cell survival by alamar blue viability assay; type: functional, cell-based
In short: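 J774 cells were seeded at 10⁴ per well in […] with 10% FCS and penicillin/streptomycin and grown overnight. Compounds were then added for 48 h. Alamar Blue was added for a further 3 h and viability was read as fluorescence (ex 530, em 590 nm). There were at least three independent experiments, n = 5 each, and IC₅₀ was fitted.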

[2] = organism: Homo sapiens; assay: Inhibition of TNF-alpha-activated NF-kappaB
[3] = organism: Homo sapiens; assay: Inhibition of RANKL-activated NF-kappaB
[4] = tested on: Osteoclast; assay: Inhibition of mouse osteoclast survival; type: functional, cell-based
In short: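 Mouse bone marrow from femora and tibiae was grown 3 days with 100 ng/mL M-CSF. Adherent cells were seeded on dentine slices (4 × 10⁴ cells/mL) with 100 ng/mL RANKL and 25 ng/mL M-CSF for 7 days. Compounds were present for 72 h from day 4. TRAcP-positive cells with ≥3 nuclei were counted as % of vehicle. Three experiments, n = 5 each.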

[5] = tested on: Mus musculus; assay: Inhibition of ovariectomy-induced bone loss in C57/BL6 mouse at 5 mg/kg/day, ip; type: functional, organism-based
In short: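 Nine-week-old female C57/BL6 mice were ovariectomized or sham-operated. Starting 2 days after surgery, they received 5 (mg/kg)/day intraperitoneally in corn oil for 21 days; controls received oil alone. The study ended on day 23. Bone at the right tibial metaphysis was measured by µCT at 5 µm resolution over 200 slices distal to the growth plate. Results are % change from sham, ±SEM, n = 6.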

[6] = tested on: Osteoclast; assay: Apoptosis of osteoclast at 5 to 20 uM; type: functional, cell-based; details: Homo sapiens
[7] = tested on: Macrophage; assay: Apoptosis of macrophage at 5 to 20 uM; type: functional, cell-based; details: Homo sapiens
[8] = tested on: Osteoblast; assay: Effect on apoptosis of osteoblast; type: functional, cell-based; details: Homo sapiens
[9] = tested on: Hepatocyte; assay: Effect on apoptosis of hepatocyte; type: functional, cell-based; details: Homo sapiens

| SMILES | IC50 [1] | further results |
| --- | --- | --- |
| COc1cc(S(=O)(=O)NCCCCCO)ccc1-c1ccc(F)cc1F | 33 µM |  |
| Cc1cccc(-c2ccc(S(=O)(=O)NCCCCO)cc2)c1 | 28 µM |  |
| O=S(=O)(NCCCCCCO)c1ccc(-c2ccccc2)cc1 | 13 µM |  |
| O=S(=O)(NCCCCCO)c1ccc(-c2ccc(C(F)(F)F)cc2C(F)(F)F)cc1 | 2 µM |  |
| O=S(=O)(NCCCCO)c1ccc(-c2ccccc2)cc1C(F)(F)F | 4.5 µM |  |
| O=S(=O)(NCCCCO)c1ccc(-c2ccccc2)cc1 | 18 µM | Activity [2]: Active; Activity [3]: Active; IC50 [4]: 8 µM |
| N#Cc1ccc(-c2ccc(S(=O)(=O)NCCCCCO)cc2)cc1 | 12 µM |  |
| O=S(=O)(NCCCCO)c1ccc(-c2ccc(OC(F)(F)F)cc2)cc1 | 8 µM |  |
| O=S(=O)(NCCCCO)c1ccc(-c2ccc(C(F)(F)F)cc2)cc1F | 5 µM |  |
| O=S(=O)(NCCCCO)c1ccccc1-c1ccc(F)cc1 | > 50 µM |  |
| O=S(=O)(NCCCCO)c1ccc(-c2ccc(F)cc2F)c(C(F)(F)F)c1 | 0.7 µM |  |
| CC(=O)c1ccc(-c2ccc(S(=O)(=O)NCCCCCO)cc2)cc1 | 11 µM |  |
| O=S(=O)(NCCCCCO)c1ccc(-c2ccccc2)cc1 | 18 µM |  |
| O=S(=O)(NCCCCO)c1ccc(-c2ccccc2I)cc1 | 5.5 µM |  |
| O=S(=O)(NCCCCO)c1cccc(-c2ccc(C(F)(F)F)cc2)c1 | > 50 µM |  |
| Cc1cc(S(=O)(=O)NCCCCO)ccc1-c1ccc(F)cc1F | 0.8 µM | Activity [2]: Active; Activity [3]: Active; IC50 [4]: 0.15 µM; Activity [5]: Active |
| O=S(=O)(NCCCCCO)c1ccc(-c2ccc(Br)cc2)cc1 | 9 µM |  |
| Cc1ccc(-c2ccc(S(=O)(=O)NCCCCCO)cc2)cc1 | 13 µM |  |
| O=S(=O)(NCCCCO)c1ccc(-c2ccc(Br)cc2F)cc1 | 3 µM |  |
| CN(C)c1ccc(-c2ccc(S(=O)(=O)NCCCCCO)cc2)cc1 | 32 µM |  |

| SMILES | IC50 [1] | further results |
| --- | --- | --- |
| O=S(=O)(NCCCCO)c1ccc(-c2ccccc2C(F)(F)F)cc1 | 6 µM |  |
| O=S(=O)(NCCCCO)c1ccc(-c2ccc(Br)cc2)cc1 | 8 µM |  |
| Cc1cc(S(=O)(=O)NCCCCO)ccc1-c1ccc(F)cc1 | 2.5 µM |  |
| CSc1ccc(-c2ccc(S(=O)(=O)NCCCCO)cc2)cc1 | 35 µM |  |
| O=C(OCCCCO)c1ccc(-c2ccccc2)cc1 |  | Activity [2]: Active; Activity [3]: Active; IC50 [4]: 9 µM; Activity [6]: Active; Activity [7]: Active; IC50 [8]: > 100 µM; IC50 [9]: > 200 µM |
| O=[N+]([O-])c1ccccc1-c1ccc(S(=O)(=O)NCCCCO)cc1 | 2 µM |  |
| O=S(=O)(NCCCCCO)c1ccc(-c2ccc(O)cc2)cc1 | 21 µM |  |
| O=S(=O)(NCCCCCO)c1ccc(-c2ccc(F)cc2F)cc1 | 4.5 µM |  |
| O=S(=O)(NCCCCO)c1ccc(-c2ccc(C(F)(F)F)cc2)cc1 | 5 µM |  |
| O=S(=O)(NCCCO)c1ccc(-c2ccccc2)cc1 | > 50 µM |  |
| O=S(=O)(NCCCCCO)c1ccc(-c2ccc(Cl)cc2Cl)cc1 | 2.5 µM |  |
| Nc1ccccc1-c1ccc(S(=O)(=O)NCCCCO)cc1 | 24 µM |  |
| O=S(=O)(NCCCCO)c1ccc(-c2ccc(C(F)(F)F)cc2)c(F)c1 | 5.5 µM |  |
| O=[N+]([O-])c1cccc(-c2ccc(S(=O)(=O)NCCCCO)cc2)c1 | 33 µM |  |
| O=S(=O)(NCCCCCO)c1ccc(-c2ccc(F)c(F)c2)cc1 | 16 µM |  |
| O=S(=O)(NCCCCO)c1ccc(-c2ccc(F)cc2)cc1 | 8 µM |  |
| O=C(O)c1ccc(-c2ccc(S(=O)(=O)NCCCCCO)cc2)cc1 | 33 µM |  |
| O=S(=O)(NCCCCCO)c1ccc(-c2ccc(-c3ccccc3)cc2)cc1 | 33 µM |  |
| COc1ccccc1-c1ccc(S(=O)(=O)NCCCCCO)cc1 | 31 µM |  |
